In ChEMBL document CHEMBL1130193, “Synthesis, cardiotonic activity, and structure-activity relationships of 17 beta-guanylhydrazone derivatives of 5 beta-androstane-3 beta, 14 beta-diol acting on the Na+,K(+)-ATPase receptor” (J Med Chem, 1997):

How the values were obtained:
[1] = % of preparations of arrhythmogenic activity was determined by the onset of the first series of ectopic beats; type: functional, Heart; parameters: concentration or dose not given beside the values
Summary of the method: (§1)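 Isolated atrium preparations in solution bubbled with 95% O2/5% CO2, driven by platinum electrodes with square-wave pulses at 1 Hz (1 ms, twice threshold voltage). After 60 min equilibration, cumulative concentrations were added, each kept until maximal response or arrhythmias appeared.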

[2] = Arrhythmogenic activity was determined by the onset of the first series of ectopic beats; type: functional, Heart; summary of the method: as §1
[3] = species: Cavia porcellus; assay: (§2) In vitro inotropic activity was determined by the affects of contractile force on guinea pig left atrium.; type: functional, organism-based; conditions: Cardiac atrium; summary of the method: as §1
[4] = species: Cavia porcellus; assay: In vitro inotropic activity was determined by the affects of contractile force on guinea pig left atrium; Maximal increase in force of contraction; type: functional; conditions: Cardiac atrium; summary of the method: as §1
[5] = species: Cavia porcellus; assay: In vitro inotropic activity was determined by the affects of contractile force on guinea pig left atrium; type: functional, Cardiac atrium; summary of the method: as §1
[6] = species: Cavia porcellus; assay: as §2; type: functional, Cardiac atrium; summary of the method: as §1
[7] = target: Sodium/potassium-transporting ATPase subunit alpha-1 (Canis lupus familiaris, UniProt P50997); assay: Inhibition of Na+/K+ ATPase from dog kidney

| SMILES | Activity [1] [%] | Activity [2] [µM] | EC50 [3] [µM] | Emax [4] [%] | concentration giving Emax [5] [µM] | concentration giving Emax [6] [µM] | IC50 [7] [µM] |
| --- | --- | --- | --- | --- | --- | --- | --- |
| C[C@]12CC[C@H](O)C[C@H]1CC[C@@H]1[C@@H]2CC[C@]2(C)[C@@H](/C=C/C=N/NC3=NCCN3)CC[C@]12O | 50 | 100 | 9 | 136 | 100 | – | – |
| C[C@]12CC[C@H](O)C[C@H]1CC[C@@H]1[C@@H]2CC[C@]2(C)[C@@H](C3=CC(=O)OC3)CC[C@]12O [DIGITOXIGENIN] | 60 | 10 | 0.6 | 200 | – | 3 | 0.5 |
| C[C@]12CC[C@H](O)C[C@H]1CC[C@@H]1[C@@H]2CC[C@]2(C)[C@@H](CNN=C(N)N)CC[C@]12O.Cl | 0 | 100 | 8 | 166 | 30 | – | 2 |
| C[C@H]1O[C@@H](O[C@H]2[C@@H](O)C[C@H](O[C@H]3[C@@H](O)C[C@H](O[C@H]4CC[C@@]5(C)[C@H](CC[C@@H]6[C@@H]5C[C@@H](O)[C@]5(C)[C@@H](C7=CC(=O)OC7)CC[C@]65O)C4)O[C@@H]3C)O[C@@H]2C)C[C@H](O)[C@@H]1O [DIGOXIN] | 50 | 3 | 0.4 | – | 1 | – | – |
| C[C@]12CC[C@H](O)C[C@H]1CC[C@@H]1[C@@H]2CC[C@]2(C)[C@@H](/C=C/C=C/C=N/N=C(N)N)CC[C@]12O | 100 | 300 | 15 | 98 | 100 | – | 7.94 |
| C[C@]12CC[C@H](O)C[C@H]1CC[C@@H]1[C@@H]2CC[C@]2(C)[C@@H](/C=C/C3=CC(=O)OC3)CC[C@]12O | 0 | 300 | 14 | 110 | – | 100 | 3.98 |
| C[C@]12CC[C@H](O)C[C@H]1CC[C@@H]1[C@@H]2CC[C@]2(C)[C@@H](/C=N/N=C(N)N)CC[C@]12O.Cl | 57 | 30 | 4 | 265 | 30 | – | 1.58 |
| C[C@]12CC[C@H](O)C[C@H]1CC[C@@H]1[C@@H]2CC[C@]2(C)[C@@H](/C=N/NC3=NCCCN3)CC[C@]12O | – | 30 | 5 | 62 | 30 | – | – |
| C[C@]12CC[C@H](O)C[C@H]1CC[C@@H]1[C@@H]2CC[C@]2(C)[C@@H](/C=C/C=N/N=C(N)N)CC[C@]12O | 20 | 3 | 0.4 | 140 | 3 | – | 0.16 |
| C[C@]12CC[C@H](O)C[C@H]1CC[C@@H]1[C@@H]2CC[C@]2(C)[C@@H](/C=N/NC3=NCCN3)CC[C@]12O | 0 | 300 | 17 | 129 | 300 | – | – |
